What was measured:
[1] = Cytotoxicity against multi-drug resistant human KBv200 cells after 72 hrs by MTT assay; format: functional, cell-based; conditions: KBv200, 72 h
Procedure, shortened: (§1)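 MTT read-out after 72 h exposure to compound. KB are drug-sensitive human oral carcinoma cells. KBv200 are the vincristine-induced multidrug-resistant derivative overexpressing ABCB1. Values are means of three independent experiments, each run in quadruplicate, with coefficients of variation below 10%.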

[2] = test system: Fusarium graminearum; test: Antifungal activity against Gibberella zeae at 50 mg/L relative to control; format: functional
[3] = test system: Botrytis cinerea; test: Antifungal activity against Botrytis cinerea at 50 mg/L relative to control; format: functional
[4] = test system: KB; test: Cytotoxicity against human KB cells after 72 hrs MTT assay; format: functional, cell-based; procedure, shortened: as §1
[5] = test system: Rhizoctonia solani; test: Antifungal activity against Rhizoctonia solani at 50 mg/L relative to control; format: functional
[6] = test system: Bipolaris maydis; test: Antifungal activity against Bipolaris maydis at 50 mg/L relative to control; format: functional
[7] = test system: Botryosphaeria berengeriana; test: Antifungal activity against Botryosphaeria berengeriana at 50 mg/L relative to control; format: functional

| SMILES | IC50 [1] [µM] | inhibition at 50 µg/mL [2] [%] | inhibition at 50 µg/mL [3] [%] | IC50 [4] [µM] | inhibition at 50 µg/mL [5] [%] | inhibition at 50 µg/mL [6] [%] | inhibition at 50 µg/mL [7] [%] |
| --- | --- | --- | --- | --- | --- | --- | --- |
| Cc1nc2sc3c(c2c2nc(Oc4cccc(F)c4)n(-c4ccccc4)c(=O)c12)CCCC3 | > 100 | 58 | 98 | > 100 | 84 | 90 | 78 |
| Cc1nc2sc3c(c2c2nc(Oc4ccccc4)n(-c4ccccc4)c(=O)c12)CCCC3 | 61.9 | 15 | 85 | 54.2 | 65 | 76 | 56 |
| CCCNc1nc2c(c(C)nc3sc4c(c32)CCCC4)c(=O)n1-c1ccccc1 | 25.4 | 20 | 57 | 17.4 | 24 | 47 | 29 |
| Cc1nc2sc3c(c2c2nc(Oc4ccc(Br)cc4)n(-c4ccccc4)c(=O)c12)CCCC3 | > 100 | 65 | 83 | 68.9 | 68 | 81 | 83 |
| CCCCNc1nc2c(c(C)nc3sc4c(c32)CCCC4)c(=O)n1-c1ccccc1 | 32.8 | 83 | 100 | 32 | 89 | 79 | 76 |
| Cc1nc2sc3c(c2c2nc(Oc4ccc(F)cc4Cl)n(-c4ccccc4)c(=O)c12)CCCC3 | > 100 | 54 | 88 | > 100 | 79 | 67 | 67 |
| Cc1ccc(Cl)c(Oc2nc3c(c(C)nc4sc5c(c43)CCCC5)c(=O)n2-c2ccccc2)c1 | > 100 | 23 | 88 | > 100 | 63 | 48 | 50 |
| Cc1nc2sc3c(c2c2nc(Oc4cc(F)cc(F)c4)n(-c4ccccc4)c(=O)c12)CCCC3 | 39.9 | 31 | 83 | 52.5 | 74 | 48 | 61 |
| Cc1cc(Oc2nc3c(c(C)nc4sc5c(c43)CCCC5)c(=O)n2-c2ccccc2)ccc1Cl | 72.2 | 31 | 73 | 84.3 | 22 | 52 | 39 |
| Cc1nc2sc3c(c2c2nc(Oc4ccc(F)cc4F)n(-c4ccccc4)c(=O)c12)CCCC3 | > 100 | 38 | 78 | > 100 | 63 | 71 | 50 |
| Cc1ccc(Oc2nc3c(c(C)nc4sc5c(c43)CCCC5)c(=O)n2-c2ccccc2)cc1 | 67.3 | 31 | 80 | 48.3 | 61 | 76 | 56 |
| COc1cccc(Oc2nc3c(c(C)nc4sc5c(c43)CCCC5)c(=O)n2-c2ccccc2)c1 | > 100 | 42 | 66 | > 100 | 76 | 76 | 67 |
| Cc1cccc(Oc2nc3c(c(C)nc4sc5c(c43)CCCC5)c(=O)n2-c2ccccc2)c1 | > 100 | 65 | 99 | > 100 | 91 | 81 | 78 |
| Cc1nc2sc3c(c2c2nc(Oc4ccc([N+](=O)[O-])cc4)n(-c4ccccc4)c(=O)c12)CCCC3 | > 100 | 46 | 85 | > 100 | 68 | 67 | 61 |
| O=c1[nH]cc(F)c(=O)[nH]1 [FLUOROURACIL] | – | – | – | 12.5 | – | – | – |
| CC(C)(C)C(=O)C(Oc1ccc(Cl)cc1)n1cncn1 (configuration not stated) [TRIADIMEFON] | – | 59 | 78 | – | 91 | – | – |
